Published values from different studies.
Lines come from different studies, so protocols differ.
Target: Serine/threonine-protein kinase D3 (PRKD3, Homo sapiens, UniProt O94806)
Residues used in one study (O94806 1-890): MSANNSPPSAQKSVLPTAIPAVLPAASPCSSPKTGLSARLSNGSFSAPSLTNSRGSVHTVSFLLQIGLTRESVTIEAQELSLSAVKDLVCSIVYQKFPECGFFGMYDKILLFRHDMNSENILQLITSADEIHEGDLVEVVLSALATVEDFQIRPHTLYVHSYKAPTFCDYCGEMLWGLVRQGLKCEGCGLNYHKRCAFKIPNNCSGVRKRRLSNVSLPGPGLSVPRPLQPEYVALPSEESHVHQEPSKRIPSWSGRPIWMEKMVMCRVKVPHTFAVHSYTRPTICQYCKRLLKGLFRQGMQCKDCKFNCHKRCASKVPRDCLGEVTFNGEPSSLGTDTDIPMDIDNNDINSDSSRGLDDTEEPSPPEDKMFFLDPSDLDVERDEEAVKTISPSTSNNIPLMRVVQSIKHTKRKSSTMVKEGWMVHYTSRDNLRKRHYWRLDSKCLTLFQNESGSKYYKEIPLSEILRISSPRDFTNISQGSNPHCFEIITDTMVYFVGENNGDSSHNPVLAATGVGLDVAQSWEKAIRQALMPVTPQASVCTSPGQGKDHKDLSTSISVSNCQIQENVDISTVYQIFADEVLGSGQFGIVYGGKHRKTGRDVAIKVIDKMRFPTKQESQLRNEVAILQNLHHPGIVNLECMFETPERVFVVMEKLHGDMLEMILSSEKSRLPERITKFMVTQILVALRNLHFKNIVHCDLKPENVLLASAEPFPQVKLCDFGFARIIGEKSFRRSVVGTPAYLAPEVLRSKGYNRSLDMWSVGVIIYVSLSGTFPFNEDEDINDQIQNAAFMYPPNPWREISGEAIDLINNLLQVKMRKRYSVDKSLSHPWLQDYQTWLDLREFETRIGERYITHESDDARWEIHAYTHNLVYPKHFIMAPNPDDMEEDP

Compound | test | setting | remaining binding
N[C@H]1CCN(c2nccc(-c3cnn4ncccc34)n2)C1 | binding | 1 µM | 91%
C[C@@H](c1ccc(-n2cnc3c(N)ncnc32)cc1)N1CCc2nn(C)c(Cc3ccccc3)c2C1=O | binding, competition with immobilised ligand | 0.1 µM | 85%
O=C(c1ccc(Nc2ncc(Cl)c(-c3ccc(Cl)s3)n2)cc1)N1CCC(N2CCCC2)CC1 | binding, competition with immobilised ligand | 1 µM | 3.6%
COc1ccnn2ncc(-c3ccnc(N(C)C)n3)c12 | binding | 1 µM | 100%
C=CC(=O)N1CCC(C(=O)NCC(=O)N2CCN(c3nc(-c4cnc(N)nc4C(F)F)nc(N4CCOCC4)n3)CC2)CC1 | binding, competition with immobilised ligand | 1 µM | 93%
c1cncc(-c2cccc(Nc3nccc(NC4CCCCC4)n3)c2)c1 | binding, competition with immobilised ligand | 10 µM | 7.4%
CS(=O)(=O)N1CCCC(NC(=O)[C@H](CCC2CCCCC2)NC(=O)c2ccc(CNC(=O)c3cnc4ccccn34)cc2)C1 (stereo partly drawn) | cell-free assay, competition with immobilised ligand | 0.1 µM | 90%
O=C(NCCCN1CCOCC1)c1ccc(Nc2ncc(Cl)c(-c3ccc(Cl)s3)n2)cc1 | binding, competition with immobilised ligand | 1 µM | 20%
CC1CCCN1c1nccc(-c2cnn3ncccc23)n1 (stereo not drawn) | binding | 1 µM | 97%
CNC(=O)c1ccc(Nc2ncc(C(F)(F)F)c(NCc3nccnc3N(C)S(C)(=O)=O)n2)cc1 | cell-free assay, competition with immobilised ligand | 0.1 µM | 100%
CN(C)c1nccc(-c2cnc3ncccn23)n1 | binding | 1 µM | 100%
COc1cnc(Nc2cccc(S(N)(=O)=O)c2)nc1N1CCN(c2ccccc2)C(=O)C1 | binding, competition with immobilised ligand | 1 µM | 92%
C[C@@H]1CCN(c2nccc(-c3cnn4ncccc34)n2)C1 | binding | 1 µM | 100%
O=C(O)[C@@H]1[C@@H](Cn2nnc3ccccc3c2=O)CC[C@H]1C(=O)c1ccc(OCCC2CCOCC2)cc1 | cell-free assay, competition with immobilised ligand | 1 µM | 100%
O=C(c1ccc(Nc2ncc(Cl)c(-c3cc4ccccc4s3)n2)cc1)N1CCC(N2CCCC2)CC1 | binding, competition with immobilised ligand | 1 µM | 18%
C[C@@H]1CN(c2cc(-c3n[nH]c4ccc(OC5(C)CC5)cc34)ncn2)C[C@H](C)O1 | cell-free assay, competition with immobilised ligand | 0.1 µM | 82%
CN(CCCC(F)(F)F)c1nccc(-c2cnn3ncccc23)n1 | binding | 1 µM | 100%
Cc1cc(NC(=O)c2cccc(S(F)(F)(F)(F)F)c2)cc(-n2ccn3nc(-c4cccnc4)cc23)c1 | cell-free assay, competition with immobilised ligand | 1 µM | 100%
O=C(Nc1c[nH]nc1C(=O)NC1CCNCC1)c1cc(F)cc(F)c1 | binding, competition with immobilised ligand | 1 µM | 100%
CNC(=O)[C@@H]1CC[C@@H](n2c(-c3ccc4cnccc4c3)nc3ccc(C(=O)NCc4cccc(C(N)=O)c4)cc32)C1 | binding, competition with immobilised ligand | 1 µM | 91%
CNCc1ccccc1-c1csc([C@@H](C)Nc2nc(C)nc3cc(OC)c(OC)cc23)c1 | cell-free assay, competition with immobilised ligand | 1 µM | 92%
